For 12 molecules, GI50, TGI and CC50 results are on record in ChEMBL document CHEMBL2046300, “A laccase-catalysed one-pot synthesis of aminonaphthoquinones and their anticancer activity” (2012).

Structures are written as SMILES.

Format in all cases: functional
The test system of one experiment is HeLa. As to the kind of experiment: Antiproliferative activity against human HeLa cells after 48 hrs by SRB assay. Conditions: for CC50: read-out: LC50 (the source's name). In general terms: In SRB staining, fixed cells bind dye roughly in proportion to their protein.
The subject of another experiment is UACC-62. As to the kind of experiment: Antiproliferative activity against human UACC62 cells after 48 hrs by SRB assay. Conditions: UACC-62, 48 h; for CC50: read-out: LC50 (the source's name). The procedure, abridged: (§1)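 Cells kept as monolayers in RPMI with 5% FBS, 2 mM L-glutamine and 50 μg/mL gentamicin (37 °C, 5% CO2), used at passages 3–19. They were plated at 7–10 000 cells/well for 24 h, with a T0 plate TCA-fixed at drug addition. Compounds in DMSO, diluted in medium, at 5 concentrations (0.01–100 μM) for 48 h, duplicate. SRB read at 540 nm; net % growth gave GI50, TGI, LC50.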

The test system of a further experiment is TK-10. As to the kind of experiment: Antiproliferative activity against human TK10 cells after 48 hrs by SRB assay. Conditions: TK-10, 48 h; for CC50: read-out: LC50 (the source's name). In short, it runs like this: as §1
In the next experiment the test system is MCF7. As to the kind of experiment: Antiproliferative activity against human MCF7 cells after 48 hrs by SRB assay. Conditions: MCF7, 48 h; for CC50: read-out: LC50 (the source's name). The procedure, abridged:
as §1

As a reminder, the GI50 is the concentration that inhibits growth by half. Low readings indicate more potent growth inhibition, high ones less potent growth inhibition. In general, TGI refers to the concentration giving total growth inhibition. Higher therefore signals less potent growth arrest. On to `O=C(O)C1=C(Nc2ccccc2)C(=O)c2ccccc2C1=O`, for which the GI50 was 49.2 µM with HeLa, 6.66 µM with UACC-62, 74.1 µM in the experiment on TK-10 and 42.6 µM in the experiment with MCF7. In addition, the concentration for total growth inhibition (TGI) with HeLa is 97.2 µM; in the experiment with UACC-62, 30.7 µM; with MCF7, greater than 100 µM. Moreover, the CC50 with HeLa was greater than 100 µM; in the experiment with UACC-62 it was 73.1 µM; in the experiment on TK-10, greater than 100 µM; in the experiment on MCF7, greater than 100 µM.

Consider `CC(C)c1ccc(NC2=C(C(=O)O)C(=O)c3ccccc3C2=O)cc1`, for which the 50% growth inhibitory concentration (GI50) with HeLa was determined as 38.3 µM; in the experiment with UACC-62 it was 5.19 µM; with TK-10 it was 8.38 µM; in the experiment on MCF7, 37.7 µM. Further, the TGI is 73 µM in the experiment with HeLa, 10.8 µM in the experiment with UACC-62, 63.6 µM in the experiment on TK-10 and greater than 100 µM in the experiment on MCF7. Besides, the CC50 is greater than 100 µM with HeLa, 58.1 µM in the experiment with UACC-62, greater than 100 µM in the experiment with TK-10 and greater than 100 µM in the experiment with MCF7.

`O=C(O)C1=C(Nc2ccc(CCO)cc2)C(=O)c2ccccc2C1=O`: the GI50 with HeLa turned out to be 72.5 µM; in the experiment with UACC-62, 7.17 µM; in the experiment with TK-10, 91.1 µM; with MCF7, 54.9 µM. Also, the TGI in the experiment with HeLa is greater than 100 µM; with UACC-62, 35.3 µM; with TK-10, greater than 100 µM; with MCF7 it was greater than 100 µM. Besides, the CC50 with HeLa is greater than 100 µM; in the experiment on UACC-62 it was 72 µM; in the experiment with TK-10 it was greater than 100 µM; with MCF7 it was greater than 100 µM.

As for `N#Cc1cccc(NC2=C(C(=O)O)C(=O)c3ccccc3C2=O)c1`, the GI50 in the experiment on HeLa worked out at 16 µM; with UACC-62, 3.99 µM; in the experiment with TK-10, 23.7 µM; with MCF7 it was 15.1 µM. Moreover, the TGI came out at 49.1 µM in the experiment with HeLa, 7.17 µM with UACC-62, 76.2 µM in the experiment with TK-10 and 53.8 µM in the experiment with MCF7. Moreover, the CC50 with HeLa is 82.3 µM; in the experiment with UACC-62 it was 19.3 µM; in the experiment with TK-10 it was greater than 100 µM; in the experiment with MCF7 it was 92.4 µM.

With `O=C(O)C1=C(Nc2cccc(Cl)c2)C(=O)c2ccccc2C1=O`, the GI50 was determined as 37.3 µM in the experiment on HeLa, 17 µM with UACC-62, 35.9 µM with TK-10 and 43.2 µM in the experiment on MCF7. Further, the TGI was 70.7 µM with HeLa, 49.1 µM in the experiment on UACC-62, greater than 100 µM in the experiment with TK-10 and greater than 100 µM with MCF7. Moreover, the CC50 with HeLa is greater than 100 µM; with UACC-62, 81.2 µM; with TK-10, greater than 100 µM; in the experiment on MCF7, greater than 100 µM.

For `O=C(O)C1=C(Nc2ccc(Cl)cc2)C(=O)c2ccccc2C1=O`, the GI50 was 24.8 µM with HeLa, 3.98 µM in the experiment with UACC-62, 13 µM in the experiment on TK-10 and 17.2 µM in the experiment with MCF7. For the same molecule, the concentration for total growth inhibition (TGI) in the experiment on HeLa amounted to 55.4 µM; with UACC-62 it was 7.83 µM; in the experiment on TK-10, 79 µM; in the experiment with MCF7, 55.1 µM. Also, the CC50 was 86.1 µM in the experiment on HeLa, 55.1 µM with UACC-62, greater than 100 µM in the experiment with TK-10 and 93 µM with MCF7.

Regarding `O=C(O)C1=C(Nc2ccccc2Cl)C(=O)c2ccccc2C1=O`, the GI50 in the experiment on HeLa was 28 µM; in the experiment with UACC-62 it was 31 µM; in the experiment with TK-10, 80.7 µM; with MCF7, 63.5 µM. Besides, the TGI in the experiment with HeLa was 60.3 µM; with UACC-62, 65.8 µM; with TK-10 it was greater than 100 µM; in the experiment with MCF7, greater than 100 µM. Besides, the CC50 in the experiment with HeLa is 90.2 µM; in the experiment on UACC-62, greater than 100 µM; in the experiment with TK-10 it was greater than 100 µM; in the experiment on MCF7 it was greater than 100 µM.

In the case of `O=C(O)C1=C(Nc2ccc(F)cc2)C(=O)c2ccccc2C1=O`, the GI50 is 36.2 µM in the experiment with HeLa, 7.54 µM with UACC-62, 46.6 µM in the experiment on TK-10 and 38.1 µM in the experiment with MCF7. Besides, the TGI in the experiment on HeLa was 67.3 µM; with UACC-62 it was 35 µM; with TK-10, greater than 100 µM; in the experiment on MCF7, 98.9 µM. Also, the CC50 in the experiment with HeLa was 98.4 µM; in the experiment with UACC-62, 72.1 µM; with TK-10, greater than 100 µM; in the experiment with MCF7 it was greater than 100 µM.

For the molecule `O=C(O)C1=C(Nc2cccc(F)c2)C(=O)c2ccccc2C1=O`, the GI50 with HeLa came out at 28 µM; in the experiment with UACC-62, 5.28 µM; with TK-10, 24.7 µM; in the experiment with MCF7 it was 9.08 µM. The TGI with HeLa is 60.3 µM; in the experiment with UACC-62 it was 13.7 µM; with TK-10, greater than 100 µM; in the experiment with MCF7, 48.4 µM. Besides, the CC50 in the experiment on HeLa was 92.5 µM; in the experiment on UACC-62 it was 59.4 µM; with TK-10, greater than 100 µM; in the experiment on MCF7 it was 91 µM.

Turning to `O=C(O)C1=C(Nc2ccccc2F)C(=O)c2ccccc2C1=O`, the GI50 with HeLa is 47.5 µM; in the experiment on UACC-62, 5.67 µM; in the experiment with TK-10, 36.9 µM; in the experiment with MCF7, 9.84 µM. Moreover, the TGI in the experiment on HeLa was 97 µM; in the experiment with UACC-62, 23.3 µM; in the experiment on TK-10, greater than 100 µM; with MCF7 it was 50.8 µM. The CC50 is greater than 100 µM in the experiment with HeLa, 65.4 µM with UACC-62, greater than 100 µM in the experiment on TK-10 and 92.2 µM in the experiment with MCF7.

`O=C(O)C1=C(Nc2ccc(Cl)cc2F)C(=O)c2ccccc2C1=O`: the GI50 is 25.2 µM in the experiment with HeLa, 4.17 µM in the experiment with UACC-62, 13.4 µM in the experiment on TK-10 and 21.4 µM in the experiment on MCF7. Also, the TGI with HeLa stood at 55.5 µM; with UACC-62, 7.94 µM; in the experiment with TK-10, 93.3 µM; in the experiment with MCF7, 54.9 µM. The CC50 in the experiment on HeLa is 85.9 µM; in the experiment with UACC-62, 40.4 µM; in the experiment on TK-10, greater than 100 µM; in the experiment on MCF7 it was 88.5 µM.

Take `COc1cc([C@@H]2c3cc4c(cc3[C@@H](O[C@@H]3O[C@@H]5CO[C@@H](C)O[C@H]5[C@H](O)[C@H]3O)[C@H]3COC(=O)[C@H]23)OCO4)cc(OC)c1O` [ETOPOSIDE]: the 50% growth inhibitory concentration (GI50) in the experiment with HeLa amounted to 3.56 µM; in the experiment on UACC-62 it was 0.89 µM; in the experiment with TK-10, 7.19 µM; in the experiment on MCF7, 0.56 µM. For the same molecule, the TGI was 40.2 µM in the experiment with HeLa, 52.7 µM in the experiment on UACC-62, 49.7 µM in the experiment with TK-10 and greater than 100 µM in the experiment on MCF7. Further, the CC50 in the experiment on HeLa is 87.5 µM; with UACC-62, greater than 100 µM; in the experiment with TK-10 it was greater than 100 µM; with MCF7, greater than 100 µM.
